Assay results collected from several papers.
Target: Calcium/calmodulin-dependent protein kinase type II subunit beta (CAMK2B, Homo sapiens, UniProt Q13554)

Oc1ccc(-c2nc(-c3ccncc3)c(-c3ccc(F)cc3)[nH]2)cc1  remaining signal (cell-free assay; 0.5 µM): 96.4%
Cc1ccc(Nc2nccc(N(C)c3ccc4c(C)n(C)nc4c3)n2)cc1S(N)(=O)=O  inhibition (enzyme activity; inhibitor; 0.3 µM): 15%
CCCCN(CCCC)C(=O)CN1C[C@@H](c2cc(OC)c3c(c2)OCO3)[C@H](C(=O)O)[C@H]1CC(C)(C)CCC  remaining binding (cell-free assay; competition with immobilised ligand; 1 µM): 100%
c1ccc(CNc2nc(N3CCOc4ccccc43)nc3c2CCCC3)cc1  inhibition (target engagement in cells; inhibitor; chemoproteomics; 20 mM): 12.7%
O=c1c2ccccc2[nH]c(=S)n1CCN1CCC(=C(c2ccc(F)cc2)c2ccc(F)cc2)CC1  remaining activity (enzyme activity; inhibitor; 0.5 µM): 102%
CC(C)(C)c1nc(-c2cccc(NS(=O)(=O)c3c(F)cccc3F)c2F)c(-c2ccnc(N)n2)s1  remaining activity (enzyme activity; inhibitor; radiometric; 1 µM): 78%
CS(=O)(=O)N1CCCC(NC(=O)[C@H](CCC2CCCCC2)NC(=O)c2ccc(CNc3ncnc4c3nnn4-c3ccccc3)cc2)C1 (stereo partly drawn)  remaining binding (cell-free assay; competition with immobilised ligand; 0.1 µM): 100%
COc1cc2ncnc(Nc3ccc(Oc4ccccc4)c(C)c3C)c2cc1OC  inhibition (enzyme activity; inhibitor; 1 µM): 12%
COc1cc(Nc2c(C#N)cnc3cc(OCCCN4CCN(C)CC4)c(OC)cc23)c(Cl)cc1Cl  remaining signal (cell-free assay; 0.5 µM): 86.2%
CCCS(=O)(=O)Nc1ccc(F)c(C(=O)c2c[nH]c3ncc(-c4ccc(Cl)cc4)cc23)c1F  inhibition (enzyme activity; inhibitor; 1 µM): < 10%
O=C(NCc1ncc(C(F)(F)F)cc1Cl)c1ccc2c(c1)C1(CCS(=O)(=O)CC1)[C@@H](C1CC1)N2S(=O)(=O)c1ccc(F)cc1  remaining binding (cell-free assay; competition with immobilised ligand; 1 µM): 92%
CNC(=O)c1cc(Oc2ccc(NC(=O)Nc3ccc(Cl)c(C(F)(F)F)c3)cc2)ccn1  inhibition (enzyme activity; inhibitor; 10 µM): 50%
Cc1ncc([N+](=O)[O-])n1C(=NO)c1ccccc1C(F)(F)F  inhibition (enzyme activity; inhibitor; 10 µM): 13.6%
Cc1ccc(NC(=O)c2ccc(C)c(C(F)(F)F)c2)cc1C#Cc1nn(C2CCC(O)CC2)c2ncnc(N)c12 (stereo not drawn)  remaining signal (cell-free assay; 10 µM): 85%
O=C1NC(c2ccccn2)Sc2ccccc21 (stereo not drawn)  remaining binding (cell-free assay; competition with immobilised ligand; 1 µM): 100%
CS(=O)(=O)CCNCc1ccc(-c2ccc3ncnc(Nc4ccc(OCc5cccc(F)c5)c(Cl)c4)c3c2)o1  remaining signal (cell-free assay; 0.5 µM): 93.8%
O=C(Nc1cnn(-c2csc(C(=O)NC3COC3)c2)c1)Nc1c(F)cccc1Cl  remaining activity (enzyme activity; inhibitor; 5 µM): 99.1%
CCN(CC)CCNC(=O)c1c(C)[nH]c(/C=C2\C(=O)Nc3ccc(F)cc32)c1C  inhibition (enzyme activity; inhibitor; 10 µM): 91%
CO[C@@H](C)c1c(Nc2ccc([C@H](N(C)C(=O)C3CCS(=O)(=O)CC3)C(F)(F)F)cc2)cnc2cc(Cl)nn12  remaining binding (cell-free assay; competition with immobilised ligand; 1 µM): 94%
Cc1ccc(C(=O)NCc2ccsc2)cc1C#Cc1cn(C(C)C)c2ncnc(N)c12  activity vs control (enzyme activity; inhibitor; 1 µM): 95%
C[C@@H]1CN(c2cc(-c3nn(C)c4ccc(OC5(C)CC5)cc34)ncn2)C[C@H](C)O1  remaining binding (cell-free assay; competition with immobilised ligand; 1 µM): 96%
CC/C(=N\NC(=O)NCc1cccc(O)c1)c1ccc(O)c(C)c1O  inhibition (enzyme activity; inhibitor; 0.1 µM): -4%
CC(C)(O)[C@H]1CC[C@H](Nc2ccc3ncc(-c4cccc(C(F)(F)F)c4)n3n2)CC1  remaining activity (enzyme activity; inhibitor; 1 µM): 96.9%
O=C(Nc1ccc(Oc2ccc(F)cc2)cc1)N1CCc2ncccc2[C@H]1c1ccc(F)cc1  remaining binding (cell-free assay; competition with immobilised ligand; 1 µM): 100%
CCCOc1ccc(OC)c(F)c1C(=O)c1ccc(C(=O)N[C@@H]2CNC[C@H]2NC(=O)c2ccc3[nH]ncc3c2)cc1  remaining activity (enzyme activity; inhibitor; 10 µM): 53%
COc1cc(Cl)c(C(=O)N[C@@H](CN[C@H]2CC[C@@H](N)CC2)Cc2ccc(C#N)cc2)cc1-c1ccc(CN[C@H](C)c2ccc(C)cc2)o1  remaining activity (enzyme activity; inhibitor; 1 µM): 94%
O=C1Nc2ccc(Cl)cc2C1=Cc1cc(Cl)c(O)c(Cl)c1  remaining signal (cell-free assay; 0.5 µM): 92%
Cc1ccc(-n2nc(C(C)(C)C)cc2NC(=O)Nc2ccc(OCCN3CCOCC3)c3ccccc23)cc1  inhibition (enzyme activity; inhibitor; 10 µM): 22%
COc1ccc2c(c1)O[C@H](c1ccc(OC)c(OC)c1)C[C@@H]2NC(=O)C1(c2ccc3c(c2)OC(F)(F)O3)CC1  remaining binding (cell-free assay; competition with immobilised ligand; 1 µM): 88%
C[S+]([O-])c1ccc(-c2nc(-c3ccncc3)c(-c3ccc(F)cc3)[nH]2)cc1 (stereo not drawn)  remaining signal (cell-free assay; 0.5 µM): 97.6%
